VIM-2 inhibitor: inhibitors of Pseudomonas aeruginosa VIM-2 metallo-beta-lactamase | purified VIM-2, nitrocefin hydrolysis, epi-absorbance fluorescence | inhibition, % at 5.6 µM | hit rate 0.89% among 290,000;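 active = inhibition above the mean of all tested compounds plus 3 SD, cutoff set per screening run, cut at about 7.5% in these data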;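 also: red hydrolysis product quenches plate fluorescence so inhibitors raise well fluorescence; 0% = enzyme with DMSO and 100% = DMSO without enzyme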
Runt-CBFb FRET: blocks binding of human RUNX1 Runt domain to CBFb | Q01196+Q13951 | hit rate 0.46% among 220,000 | AID 1496 | inhibition, % at 20 µM | Cerulean-Runt/Venus-CBFb FRET ratio 530/480, 1 h;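 active = inhibition over about 50% at 20 µM in the single-dose screen, limit read from the data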;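 also: 0% = DMSO wells and 100% = excess unlabeled CBFb competitor control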
Target sequence (Q01196 whole entry, looked up, the tested form may be a part): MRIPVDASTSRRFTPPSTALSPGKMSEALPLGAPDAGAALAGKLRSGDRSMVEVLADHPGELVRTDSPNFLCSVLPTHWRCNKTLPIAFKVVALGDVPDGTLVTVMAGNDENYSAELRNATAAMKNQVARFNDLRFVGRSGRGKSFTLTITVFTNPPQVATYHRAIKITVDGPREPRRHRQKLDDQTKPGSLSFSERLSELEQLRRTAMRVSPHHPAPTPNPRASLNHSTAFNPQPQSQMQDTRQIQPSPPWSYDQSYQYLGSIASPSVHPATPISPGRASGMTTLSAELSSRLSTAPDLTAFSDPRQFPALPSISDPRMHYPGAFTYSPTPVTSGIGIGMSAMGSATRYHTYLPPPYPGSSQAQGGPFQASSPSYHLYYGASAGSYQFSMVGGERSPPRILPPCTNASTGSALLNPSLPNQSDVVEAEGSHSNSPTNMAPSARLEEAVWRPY
Target sequence (Q13951 whole entry, looked up, the tested form may be a part): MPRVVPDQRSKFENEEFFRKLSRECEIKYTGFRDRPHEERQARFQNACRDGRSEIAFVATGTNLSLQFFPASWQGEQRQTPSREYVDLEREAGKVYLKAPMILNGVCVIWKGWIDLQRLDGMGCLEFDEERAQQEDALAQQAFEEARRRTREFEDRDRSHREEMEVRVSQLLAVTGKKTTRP
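Assay system: Cerulean-tagged RUNX1 Runt domain (FRET donor) fusion protein / Amount: 100 nM each of Venus-CBFb and Cerulean-Runt domain / Medium: Tris buffer pH 7.5 with salts and BSA / Also added: Venus-CBFb 100 nM / Schedule: 1 h complex formation plus 1 h compound treatment, room temperature / Signal: FRET fluorescence / Read-out: loss of energy transfer signal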
RanGTP-Imp inh: inhibitors of RanGTP-importin-beta interaction, primary screen, biochemical, FRET, CFP-Ran, YFP-importin-beta, homogeneous | cell-free CFP-Ran/YFP-importin-beta FRET ratio | inhibition, % (no concentration beside the values) | hit rate 1.1% among 300,000 | AID 2216;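 active = more than half of the replicate wells show a fall in the fluorescence ratio signal beyond about 16%, limit read from the data, passing the limit was not always enough; inconclusive = exactly half of the replicate wells pass the set limit; inactive = fewer than half of replicates pass the limit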;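 also: 0% = DMSO wells and 100% = Ran loaded with GDP instead of GTP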
IMP-1 inhibitor: blocks Pseudomonas aeruginosa IMP-1 metallo-beta-lactamase; inhibition, % at 5.6 µM; purified IMP-1, nitrocefin hydrolysis, epi-absorbance fluorescence; hit rate 0.45% among 290,000; AID 1556;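 active = inhibition above the mean plus 3 SD of all compounds in the same screening run, cut at about 4.5% in these data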;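 also: 0% = IMP-1 with DMSO and 100% = DMSO wells lacking enzyme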
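System: Purified recombinant IMP-1 metallo-beta-lactamase enzyme | Measured by: Fluorescence quenching readout, ex 480/em 530 nm | Replication: Singlicate | Incubation: 15 min preincubation plus 25 min reaction at 25 °C | Evaluation: Percent inhibition from optical density relative to buffer-blank wells | Benchmarks: DMSO with and without IMP-1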
Runt-SMMHC FRET: Runt domain-CBFb-SMMHC interaction inhibition; AID 1434; Cerulean-Runt/Venus-CBFb-SMMHC FRET ratio 530/480, 1 h; Q01196+Q13951; hit rate 0.74% among 220,000; inhibition, % at 20 µM;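 active = mean inhibition across duplicate retests at 20 µM reaching about 50%, limit read from the data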;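 also: 0% = DMSO wells and 100% = wells with excess untagged CBFb-SMMHC; inhibitors lower the FRET ratio by blocking Runt binding to CBFb-SMMHC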
* hit, by the source's call. Only some compounds are listed: those with a hit (about 2.6% of all), similar ones and a draw of the others.

O=C(CSc1nc2ccccc2c(=O)n1CC1CCCO1)Nc1ccccc1Cl (stereo not drawn) was read as VIM-2 inhibitor -5, RanGTP-Imp inh 0 and IMP-1 inhibitor -2.
Screening Cc1nc(N2CCC(C)CC2)c2c(C)c(C(=O)Nc3cccc(C(F)(F)F)c3)sc2n1 returned VIM-2 inhibitor -3, Runt-CBFb FRET -6, RanGTP-Imp inh -4, IMP-1 inhibitor 0 and Runt-SMMHC FRET -4.
O=C(Nc1c2c(nn1-c1ccc(Cl)cc1)CS(=O)(=O)C2)C1CC1 was read as VIM-2 inhibitor -1, RanGTP-Imp inh -1 and IMP-1 inhibitor -4.
Screening Cc1ccc2nc(/C(C#N)=C/c3ccc(O)c(O)c3)[nH]c2c1 returned VIM-2 inhibitor -3, RanGTP-Imp inh 28* and IMP-1 inhibitor -1.
`CCCC1C2CN(C(C)C)CC=C2C(C#N)=C(N)C1(C#N)C#N` (stereo not drawn) gave VIM-2 inhibitor 1, Runt-CBFb FRET 12, RanGTP-Imp inh 89*, IMP-1 inhibitor 2 and Runt-SMMHC FRET 40.
Cc1c(C)n(Cc2ccccc2)c2ncnc(NN)c12 was read as VIM-2 inhibitor 2, RanGTP-Imp inh 2 and IMP-1 inhibitor 0.
For COc1ccccc1C(=O)NC(=S)Nc1ccccc1N1CCCC1 the results were VIM-2 inhibitor -3, RanGTP-Imp inh 4 and IMP-1 inhibitor -3.
`CC1=[N+](CC(=O)c2ccccc2)CCn2cccc21` gave VIM-2 inhibitor -5, Runt-CBFb FRET -16, RanGTP-Imp inh 20*, IMP-1 inhibitor -1 and Runt-SMMHC FRET -39.
`CCc1nc(SCC(=O)N2CCN(C(=O)c3ccco3)CC2)c2c3c(sc2n1)CCCC3` gave VIM-2 inhibitor 9.7*, Runt-CBFb FRET -13, RanGTP-Imp inh 2, IMP-1 inhibitor -2 and Runt-SMMHC FRET -1.
Cc1cc(-c2ccc(C(C)C)c(S(=O)(=O)N3CCC(C)CC3)c2)on1 was read as VIM-2 inhibitor 0, RanGTP-Imp inh 1 and IMP-1 inhibitor -2.
O=C(NCCCN1CCOCC1)C(=O)N/N=C/c1ccccc1O was read as VIM-2 inhibitor -5, Runt-CBFb FRET 0, RanGTP-Imp inh inconclusive, IMP-1 inhibitor -4 and Runt-SMMHC FRET -2.
For O=C1CSC2(CCCCC2)N1CCO the results were VIM-2 inhibitor 0, Runt-CBFb FRET 0, RanGTP-Imp inh 1, IMP-1 inhibitor 5.6* and Runt-SMMHC FRET 1.
Screening N=c1c(C(=O)NCc2ccco2)cc2c(=O)n3ccccc3nc2n1CCc1ccccc1 returned VIM-2 inhibitor 0, Runt-CBFb FRET 12, RanGTP-Imp inh 130*, IMP-1 inhibitor -3 and Runt-SMMHC FRET 38.
For Cc1cccc(NC(=S)NNC(=O)CCn2nc(C)c([N+](=O)[O-])c2C)c1 the results were VIM-2 inhibitor 8.2*, Runt-CBFb FRET 2, RanGTP-Imp inh 2, IMP-1 inhibitor -7 and Runt-SMMHC FRET 1.
For Cc1ccc(C)c(N2CCN(S(=O)(=O)c3ccc4c(c3)CCC(=O)N4)CC2)c1 the results were VIM-2 inhibitor -2, Runt-CBFb FRET 104*, RanGTP-Imp inh 4, IMP-1 inhibitor -2 and Runt-SMMHC FRET 0.
COc1nc(N)c(S(=O)(=O)c2ccccc2)cc1C#N was read as VIM-2 inhibitor -2, Runt-CBFb FRET 40, RanGTP-Imp inh 12, IMP-1 inhibitor -3 and Runt-SMMHC FRET 99*.
`COc1ccc(N(C)S(=O)(=O)c2cccc(C(=O)NC3CCCC(C)C3C)c2)cc1` (stereo not drawn) gave RanGTP-Imp inh -1.
For Cc1ccc(C(=O)NC(=S)N(C)C2CCCCC2)cc1 the results were VIM-2 inhibitor -4, RanGTP-Imp inh -1 and IMP-1 inhibitor -3.
CCC(=O)N1N=C(c2ccc(Cl)cc2)CC1c1ccco1 (stereo not drawn) was read as VIM-2 inhibitor 9.5*, Runt-CBFb FRET 1, RanGTP-Imp inh 4, IMP-1 inhibitor -3 and Runt-SMMHC FRET 1.
For COCCNC(=O)c1c(N)n(-c2ccccc2)c2nc3ccccc3nc12 the results were VIM-2 inhibitor 1, Runt-CBFb FRET 88*, RanGTP-Imp inh 90*, IMP-1 inhibitor -2 and Runt-SMMHC FRET 42.
Screening COCCn1c(N)c(C(=O)NCc2cccs2)c2nc3ccccc3nc21 returned VIM-2 inhibitor -2, Runt-CBFb FRET 14, RanGTP-Imp inh 84*, IMP-1 inhibitor -2 and Runt-SMMHC FRET 70*.
For CN(C)c1nc(-c2ccccc2)c2cc(Cl)ccc2n1 the results were VIM-2 inhibitor 0, RanGTP-Imp inh 21* and IMP-1 inhibitor -1.
Screening Cc1ccc(C)c(-n2c(-c3cccnc3)n[nH]c2=S)c1 returned VIM-2 inhibitor -1, Runt-CBFb FRET 6, RanGTP-Imp inh 3, IMP-1 inhibitor -3 and Runt-SMMHC FRET 4.
`COc1ccc(NC(=O)NNc2cc(N3CCOCC3)nc(N3CCOCC3)n2)cc1` gave VIM-2 inhibitor -1, Runt-CBFb FRET 2, RanGTP-Imp inh 66*, IMP-1 inhibitor -2 and Runt-SMMHC FRET 4.
`c1ccc2c(Nc3nncs3)c3ccccc3nc2c1` gave VIM-2 inhibitor -1, Runt-CBFb FRET 9, RanGTP-Imp inh 59*, IMP-1 inhibitor -3 and Runt-SMMHC FRET 17.
For CCc1nnc2c(NCCc3ccccc3)nc3ccccc3n12 the results were VIM-2 inhibitor 8.5*, RanGTP-Imp inh -2 and IMP-1 inhibitor -2.
For COCCCNC(=S)N1CCCN(c2nc3cc(C)ccc3cc2C#N)CC1 the results were VIM-2 inhibitor 4, Runt-CBFb FRET 10, RanGTP-Imp inh -8, IMP-1 inhibitor 1 and Runt-SMMHC FRET 31.
Screening Cc1nn(CCc2n[nH]c(=S)n2-c2ccc(F)c(Cl)c2)c(C)c1[N+](=O)[O-] returned VIM-2 inhibitor 9.7*, Runt-CBFb FRET 3, RanGTP-Imp inh 3, IMP-1 inhibitor -2 and Runt-SMMHC FRET 4.
For COc1ccccc1CN1CCCC(CN(CCN(C)C)C(=O)C2CCCC2)C1 (stereo not drawn) the results were VIM-2 inhibitor -1, RanGTP-Imp inh -3 and IMP-1 inhibitor -3.
CCCc1cc(C(=O)NC(C)C2CCCO2)cs1 (stereo not drawn) was read as VIM-2 inhibitor -5, RanGTP-Imp inh 2 and IMP-1 inhibitor -1.
Screening Cc1nc2ccccc2n1CCN1CCOCC1 returned VIM-2 inhibitor -3, Runt-CBFb FRET -1, RanGTP-Imp inh 5, IMP-1 inhibitor -3 and Runt-SMMHC FRET -3.
`N#Cc1c(NC(=S)NC(=O)c2ccccc2)sc2c1CCN(CCc1ccccc1)C2` gave VIM-2 inhibitor 1, Runt-CBFb FRET 4, RanGTP-Imp inh 157*, IMP-1 inhibitor 1 and Runt-SMMHC FRET 82*.
CCc1ccc2c(CC(=O)Nc3nnc(C4CC4)s3)coc2c1 was read as VIM-2 inhibitor -3, Runt-CBFb FRET -1, RanGTP-Imp inh 2, IMP-1 inhibitor 61* and Runt-SMMHC FRET -2.
CCOC(=O)c1cnc2c(Cl)c(Cl)ccc2c1NCCN1CCOCC1 was read as VIM-2 inhibitor 7.7*, RanGTP-Imp inh 2 and IMP-1 inhibitor -2.
N=c1c(C(=O)NCc2ccco2)cc2c(=O)n3ccccc3nc2n1CC1CCCO1 (stereo not drawn) was read as VIM-2 inhibitor -2, RanGTP-Imp inh 130* and IMP-1 inhibitor -1.
